Assay [1] addresses T1, Hypoxia inducible factors; HIF-1-alpha, HIF-2-alpha (Homo sapiens, UniProt Q16665+Q99814). The assay can be described thus: Inhibition of HIF1-mediated carbonic anhydrase 9 gene expression in human HT1080 cells at 1 to 100 uM after 4 hrs by real time PCR method. As to conditions: HT-1080. In kind it is cell-based. An outline of the steps:
(§1)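 HT1080 cells treated 4 h with compound; mRNA of CAIX, HIF-1a and HIF-1b quantified by real-time PCR, normalized to 18S rRNA and expressed relative to DMSO-treated cells.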
In general terms: Real-time PCR tracks product formation cycle by cycle.

The nature of assay [2]: Inhibition of cell proliferation of human HT1080 cells after 72 hrs by WST-8 dye based cell counting assay. As to conditions: HT-1080, 72 h. In kind it is functional. The essentials: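 HT1080 cells seeded at 1.0 × 10³/well and kept under hypoxia (1% O₂); growth read 72 h after compound addition with WST-8 reagent, absorbance at 450 nm.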
On the technique in general: Tetrazolium dyes change colour on reduction, which living cells bring about.

Assay [3] deals with HT-1080. As to the kind of experiment: Effect on HIF-1beta gene expression in human HT1080 cells up to 100 uM after 4 hrs by real time PCR method. Type of assay: functional, cell-based. The essentials:
as §1

In assay [4] the test system is HT-1080. The assay can be described thus: Inhibition of cell migration of scratched human HT1080 cells monolayers at 100 uM after 48 hrs by phase contrast microscopy based wound-healing assay. Type of assay: functional.
For assay [5], the system named is HT-1080. The assay can be described thus: Effect on HIF-1alpha gene expression in human HT1080 cells up to 100 uM after 4 hrs by real time PCR method. In kind it is functional, cell-based. An outline of the steps:
as §1

In assay [6] the target is T1, Hypoxia inducible factors; HIF-1-alpha, HIF-2-alpha. The assay can be described thus: Inhibition of HIF1 in human HT1080 cells transfected with 5xHRE/pGL3/VEGF/E1b reporter plasmid pre-incubated for 1 hr followed by incubation under hypoxia conditions for 24 hrs by HRE-driven luciferase reporter gene assay. In kind it is cell-based. As to conditions: for IC50: ht-1080. (In a reporter assay the amount or activity of a reporter protein is the signal.)

The target is the same in assay [7]. The assay can be described thus: Inhibition of HIF1-mediated carbonic anhydrase 9 gene expression in human HT1080 cells at 100 uM after 16 hrs by real time PCR method. Type of assay: cell-based. As to conditions: HT-1080. The essentials: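 HT1080 cells exposed to compounds at 100 µM for 16 h; CAIX mRNA measured by quantitative PCR normalized to 18S rRNA, expressed relative to the normoxic value.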

The structures appear in SMILES notation. Calls of active or inactive are those of the source. The rule behind the calls is not given here. Where only a bound is given, the exact number is not on record here.

As usually defined, the IC50 is the midpoint of a concentration-inhibition curve. High values mean lower potency, low ones higher potency.

On to `CCn1cc(NC(=O)c2ccc(Cn3nc(C)cc3C)o2)c(C(N)=O)n1`, for which the inhibition result in assay [1] and in assay [6] (HT-1080) was “Dose-dependent effect” in each case. The IC50 was 15.1 µM in assay [2] and 19.1 µM in assay [6]. The result in assay [3] and in assay [5] was inactive. Further, in assay [4], the inhibition result is “Active”.
In the case of `CCn1ncc(NC(=O)c2ccc(Cn3nc(C)cc3C)o2)c1C(N)=O`, the IC50 in assay [2] and in assay [6] was greater than 100 µM throughout. In addition, the inhibition entry in assay [7] is “inactive”.
On to `Cc1cc(C)n(Cc2ccc(C(=O)Nc3c[nH]nc3C(N)=O)o2)n1`, for which the half-inhibitory concentration (IC50) in assay [2] is 66.6 µM; in assay [6], 71.6 µM.
The corresponding values for `CCn1cc(NC(=O)c2ccc(Cc3c(C)noc3C)o2)c(C(N)=O)n1` are greater than 100 µM and greater than 100 µM.
For `CCn1cc(NC(=O)c2ccc(Cn3nc(C)c(Br)c3C)o2)c(C(N)=O)n1`, the results for the half-inhibitory concentration (IC50) in assay [2] and in assay [6] were 7 µM and 8.1 µM, respectively. Further, the inhibition entry in assay [7] and in assay [4] was “Active” in each case.
Take `Cc1cc(C)n(Cc2ccc(C(=O)Nc3cnn4c3C(=O)NCC4)o2)n1`: the IC50 in assay [2] and in assay [6] was greater than 100 µM in each case.
As to `CCn1cc(NC(=O)c2ccc(Cn3nc(C)cc3C)o2)c(C(=O)N(C)C)n1`, the values for the IC50 in assay [2] and in assay [6] were 75 µM and greater than 100 µM, respectively.
Take `CCn1cc(NC(=O)c2ccc(Cn3nc(C)c(Cl)c3C)o2)c(C(N)=O)n1`: the IC50 worked out at 7.4 µM in assay [2] and 8.7 µM in assay [6]. The inhibition entry in assay [7] and in assay [4] was “Active” throughout.
Consider `CCn1cc(NC(=O)c2ccc(Cn3cccn3)o2)c(C(N)=O)n1`, for which the figures for the IC50 in assay [2] and in assay [6] were 75.1 µM and 81.8 µM, respectively.
The corresponding values for `CCn1cc(NC(=O)c2cccc(Cn3nc(C)cc3C)c2)c(C(N)=O)n1` are 50.2 µM and 72 µM.
Taken in the same sequence, the figures for `CCn1cc(NC(=O)c2ccc(Cn3nc(C)cc3C)o2)c(C(=O)NC)n1` were 18.1 µM and 19.4 µM.
Consider `CCn1cc(NC(=O)c2ccc(Cn3nc(C)cc3C)s2)c(C(N)=O)n1`, for which the IC50 in assay [2] and in assay [6] was greater than 100 µM in each case.

(Values after ChEMBL document CHEMBL3400140, “Design, synthesis, and structure-activity relationships of 1-ethylpyrazole-3-carboxamide compounds as novel hypoxia-inducible factor (HIF)-1 inhibitors” (Bioorg Med Chem, 2015).)
